Experimental findings from ChEMBL document CHEMBL1141594, “Synthesis, radiosynthesis, and biological evaluation of new proteasome inhibitors in a tumor targeting approach” (J Med Chem, 2008) are described below.

Structures are written as SMILES. Residues, ends and D or L forms follow the SMILES beside them. *: point of attachment. Cbz = O=C(OCc1ccccc1)*

Data set [1] in a line: Growth inhibition of human IPC227F cells after 48 hrs. The format is functional. The method in brief:
(§1)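 DMEM with 10% fetal calf serum, monolayer culture. 5 × 10³ cells/well seeded and left 24 h at 37 °C, 5% CO₂, humidified. Exposed 48 h to increasing concentrations. Growth measured with Hoechst 33342 dye. IC₅₀ is the mean ± SD of three independent experiments, each in triplicate. Compounds tested as hydrochloride salts.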

Another data set concerns B16. The data set can be described thus: Growth inhibition of mouse B16 cells after 48 hrs. The class given is functional, cell-based. As to conditions: B16, 48 h. The method, boiled down:
as §1

A short description of data set [2]: Biodistribution in tumor of C57/BL6 mouse bearing B16 cells at 0.07 uM, iv after 15 mins. The format is ADME, organism-based, C57Bl/6, Neoplasm. As to conditions: read-out: Drug uptake. The method, boiled down:
(§2)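 ¹²⁵I-labelled compound given to C57Bl/6J mice with subcutaneous B16 melanoma. Organs and tissues sampled at 15 min, 30 min, 1 h, 3 h and 6 h post-injection. Radioactivity expressed as % injected dose per unit organ mass. Feces and urine collected over 72 h for elimination.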

Data set [3] can be described thus: Biodistribution in kidney of C57/BL6 mouse bearing B16 cells at 0.07 uM, iv. The class given is ADME, organism-based, C57Bl/6. As to conditions: read-out: Drug uptake. The method in brief: as §2
The next data set relates to Mus musculus. The data set can be described thus: Drug metabolism in C57/BL6 mouse bearing B16 cells assessed as elimation in faeces and urine at 0.07 uM, iv after 72 hrs. The class given is ADME, organism-based, C57Bl/6. The following applies: in vivo. The method, boiled down:
as §2

Data set [4] is described as follows: Ratio of biodistribution in tumor to blood in C57/BL6 mouse bearing mouse B16 cells. The class given is ADME, organism-based, C57Bl/6.
A short description of data set [5]: Biodistribution in tumor of C57/BL6 mouse bearing B16 cells assessed as remaining drug level at 0.07 uM, iv after 6 hrs. The format is ADME, organism-based, C57Bl/6, Neoplasm. As to conditions: read-out: Drug uptake. The method, boiled down: as §2
Data set [6] can be described thus: Biodistribution in lung of C57/BL6 mouse bearing B16 cells at 0.07 uM, iv. The class given is ADME, organism-based, C57Bl/6. The following applies: read-out: Drug uptake. The method, boiled down: as §2
Data set [7] in a line: Biodistribution in liver of C57/BL6 mouse bearing B16 cells at 0.07 uM, iv. The class given is ADME, organism-based, C57Bl/6. As to conditions: read-out: Drug uptake. The method, boiled down:
as §2

Data set [8] in a line: Biodistribution in tumor of C57/BL6 mouse bearing B16 cells assessed as remaining drug level at 0.07 uM, iv after 3 hrs. The format is ADME, organism-based, C57Bl/6, Neoplasm. As to conditions: read-out: Drug uptake. The method, boiled down: as §2

For orientation: IC50 means the midpoint of a concentration-inhibition curve. Low readings indicate higher potency, high ones lower potency. The term Kp denotes the ratio of the level in a tissue or fluid to that in plasma or blood.

`CCN(CC)CCNC(=O)c1ccc(C(=O)N[C@@H](CC(C)C)C(=O)N[C@@H](CC(C)C)C(=O)N[C@H](C=O)CC(C)C)c(/N=N/N2CCCC2)c1`: the IC50 stood at 180 nM in [1] and 20 nM in the data set on B16.

On to `CC(C)C[C@@H](C=O)NC(=O)[C@H](CC(C)C)NC(=O)[C@H](CC(C)C)NC(=O)OCc1ccccc1` (Cbz-Leu-Leu-Leu-aldehyde), for which the half-inhibitory concentration (IC50) was found to be 77 nM in [1] and 42 nM in the data set on B16.

With `CCN(CC)CCNC(=O)c1ccc(C(=O)N[C@@H](CC(C)C)C(=O)N[C@@H](CC(C)C)C(=O)N[C@H](C=O)CC(C)C)c(I)c1`, the IC50 in data set [1] is 3580 nM; in the data set with B16 it was 1790 nM.

Turning to `CCN(CC)CCNC(=O)c1ccc(C(=O)N[C@@H](CC(C)C)C(=O)N[C@@H](CC(C)C)C(=O)N[C@H](C=O)CC(C)C)c(NNN2CCCC2)c1`, the values for the IC50 (in data set [1]; with B16) were 1850 nM and 530 nM, respectively.

Take `CCN(CC)CCNC(=O)c1ccc(C(=O)N[C@@H](CC(C)C)C(=O)N[C@@H](CC(C)C)C(=O)N[C@H](C=O)CC(C)C)c([125I])c1.Cl`: the tissue uptake at 0.25 h, 0.07 µM in [2] is 2.7 %ID/g. The tissue uptake at 0.07 µM in data set [3] was 4.9 %ID/g; in data set [6] it was 16.3 %ID/g; in [7], 8.9 %ID/g. Moreover, the Activity in the data set with Mus musculus was 87%. The Kp in [4] is not below 1. In addition, the tissue uptake at 6 h, 0.07 µM in [5] is 1.2 %ID/g. In addition, the tissue uptake at 3 h, 0.07 µM in [8] came out at 1.2 %ID/g.

As for `CCN(CC)CCNC(=O)c1ccc(C(=O)N[C@@H](CC(C)C)C(=O)N[C@@H](CC(C)C)C(=O)N[C@H](C=O)CC(C)C)cc1`, the IC50 in data set [1] was determined as 640 nM; in the data set with B16 it was 1300 nM. Further, the tissue uptake at 0.07 µM in data set [7] turned out to be 5.95 %ID/g.
